ChEMBL document CHEMBL1153183, “Pyridine containing M(1) positive allosteric modulators with reduced plasma protein binding” (Bioorg Med Chem Lett, 2010)

Experiments:
[1] = biological target: T1, Muscarinic acetylcholine receptor M1 (Homo sapiens) (UniProt P11229); test: Potentiation of human muscarinic M1 receptor expressed in CHO cells assessed as effect on acetylcholine-induced calcium mobilization by FLIPR assay at 30 uM
T1 sequence (whole entry): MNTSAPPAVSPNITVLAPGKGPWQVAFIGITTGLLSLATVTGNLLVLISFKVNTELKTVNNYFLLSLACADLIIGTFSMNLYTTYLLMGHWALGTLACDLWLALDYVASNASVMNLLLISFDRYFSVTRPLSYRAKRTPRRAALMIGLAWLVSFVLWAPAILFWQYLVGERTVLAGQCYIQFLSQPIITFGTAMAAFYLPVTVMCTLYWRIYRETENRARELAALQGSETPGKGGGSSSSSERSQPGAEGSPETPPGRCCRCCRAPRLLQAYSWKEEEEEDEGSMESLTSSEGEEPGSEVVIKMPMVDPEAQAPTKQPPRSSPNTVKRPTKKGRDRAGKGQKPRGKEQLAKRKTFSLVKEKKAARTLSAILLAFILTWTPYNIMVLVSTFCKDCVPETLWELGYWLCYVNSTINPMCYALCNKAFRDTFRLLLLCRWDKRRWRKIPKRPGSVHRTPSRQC

[2] = biological target: T1, Muscarinic acetylcholine receptor M1 (Homo sapiens); test: Allosteric modulation of human muscarinic M1 receptor expressed in CHO cells assessed as effect on acetylcholine-induced calcium mobilization by FLIPR assay; type: functional, cell-based
Outline: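 Human M1-expressing CHO cells; test compound added with an EC20 concentration of acetylcholine; calcium mobilization read on FLIPR384. Inflection point (IP) derived; percent max is the maximum potentiated EC20 response. Values are the mean of at least two experiments; interassay variability ±30% for IP unless otherwise noted.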

[3] = biological target: T1, Muscarinic acetylcholine receptor M1 (Homo sapiens); test: Allosteric modulation of human muscarinic M1 receptor expressed in CHO cells assessed as effect on acetylcholine-induced calcium mobilization by FLIPR assay relative to 1-Biphenyl-4-ylmethyl-4-oxo-1,4-dihydro-quinoline-3-carboxylic acid; type: functional, cell-based
[4] = Plasma concentration in Sprague-Dawley rat at 10 mg/kg, po after 2 hrs
[5] = Drug level Sprague-Dawley rat cerebrospinal fluid at 10 mg/kg, po after 2 hrs
[6] = Drug level Sprague-Dawley rat brain at 10 mg/kg, po after 2 hrs
[7] = Ratio of drug level in brain to plasma Sprague-Dawley rat at 10 mg/kg, po after 2 hrs

Row | SMILES | IP [2] [nM] | further results
1 | COc1cccc(-c2ccc(Cn3cc(C(=O)O)c(=O)c4cccc(F)c43)nc2)c1 | 89 | –
2 | O=C(O)c1cn(Cc2ccc(-c3ccccc3)cn2)c2c(F)cccc2c1=O | 153 | Emax [3]: 80%; fold change (FC) [1]: 37
3 | O=C(O)c1cn(Cc2ccc(-c3ccc4[nH]ccc4c3)nc2)c2c(F)cccc2c1=O | 65 | –
4 | O=C(O)c1cn(Cc2ccc(-c3ccc(F)nc3)nc2)c2c(F)cccc2c1=O | 202 | –
5 | O=C(O)c1cn(Cc2ccc(-c3ccccc3)nn2)c2c(F)cccc2c1=O | 390 | Emax [3]: 97%
6 | O=C(O)c1cn(Cc2ccc(-c3cccnc3)nn2)c2c(F)cccc2c1=O | 778 | –
7 | O=C(O)c1cn(Cc2ccc(-c3ccc(F)nc3)cn2)c2c(F)cccc2c1=O | 100 | concentration at 2 h [4]: 12800 nM; fold change (FC) [1]: 81; concentration at 2 h [5]: 97 nM; concentration at 2 h [6]: 311 nM; Kp at 2 h [7]: 0.05
8 | O=C(O)c1cn(Cc2cnc(-c3ccccc3)cn2)c2c(F)cccc2c1=O | 1300 | Emax [3]: 85%
9 | O=C(O)c1cn(Cc2ccc(-c3ccc(F)cc3)cn2)c2c(F)cccc2c1=O | 67 | –
10 | Cn1cc(-c2ccc(Cn3cc(C(=O)O)c(=O)c4c(F)ccc(F)c43)nc2)cn1 | 114 | –
11 | O=C(O)c1cn(Cc2ccc(-c3cncc(F)c3)cn2)c2c(F)cccc2c1=O | 680 | –
12 | COc1ccc(Cn2cc(C(=O)O)c(=O)c3ccccc32)cc1 | 660 | –
13 | O=C(O)c1cn(Cc2cnc(-c3ccccc3)nc2)c2c(F)cccc2c1=O | 4000 | Emax [3]: 88%
14 | CS(=O)(=O)c1cccc(-c2ccc(Cn3cc(C(=O)O)c(=O)c4cccc(F)c43)nc2)c1 | 97 | –
15 | CN(C)c1ccc(-c2ccc(Cn3cc(C(=O)O)c(=O)c4cccc(F)c43)nc2)cn1 | 82 | –
16 | O=C(O)c1cn(Cc2ccc(-c3ccc(F)cc3)nc2)c2c(F)cccc2c1=O | 190 | –
17 | CS(=O)(=O)c1ccccc1-c1ccc(Cn2cc(C(=O)O)c(=O)c3cccc(F)c32)nc1 | 97 | –
18 | O=C(O)c1cn(Cc2ccc(-c3ccc(Cl)nc3)nc2)c2c(F)cccc2c1=O | 169 | –

Now from value to compound, other results behind:

Row | IP [2] [nM] | SMILES | further results
19 | 21 | Nc1cccc(-c2ccc(Cn3cc(C(=O)O)c(=O)c4cccc(F)c43)nc2)c1 | fold change (FC) [1]: 45
20 | 78 | CC(=O)Nc1ccc(-c2ccc(Cn3cc(C(=O)O)c(=O)c4cccc(F)c43)nc2)cc1 | –
21 | 150 | O=C(O)c1cn(Cc2ccc(-c3cccs3)cn2)c2c(F)cccc2c1=O | –
22 | 1540 | CS(=O)(=O)c1cccc(-c2ccc(Cn3cc(C(=O)O)c(=O)c4cccc(F)c43)nn2)c1 | –
23 | 130 | CN(C)c1cccc(-c2ccc(Cn3cc(C(=O)O)c(=O)c4cccc(F)c43)cn2)c1 | –
24 | 8660 | O=C(O)c1cn(Cc2ccc(-c3ccc4[nH]ccc4c3)nn2)c2c(F)cccc2c1=O | –
25 | 160 | Cn1cc(-c2ccc(Cn3cc(C(=O)O)c(=O)c4cccc(F)c43)nc2)cn1 | concentration at 2 h [4]: 33300 nM; fold change (FC) [1]: 37; concentration at 2 h [5]: 40 nM; concentration at 2 h [6]: 430 nM; Kp at 2 h [7]: 0.03
26 | 370 | O=C(O)c1cn(Cc2ccc(-c3cccnc3)cn2)c2c(F)cccc2c1=O | concentration at 2 h [4]: 2790 nM; concentration at 2 h [5]: 25 nM; concentration at 2 h [6]: 154 nM; Kp at 2 h [7]: 0.05
27 | 260 | CS(=O)(=O)c1ccc(-c2ccc(Cn3cc(C(=O)O)c(=O)c4cccc(F)c43)nc2)cc1 | fold change (FC) [1]: 33
28 | 110 | CN(C)c1cccc(-c2ccc(Cn3cc(C(=O)O)c(=O)c4cccc(F)c43)nc2)c1 | –
29 | 2320 | O=C(O)c1cn(Cc2ncc(-c3ccccc3)cn2)c2c(F)cccc2c1=O | Emax [3]: 90%
30 | 28 | CS(=O)(=O)c1cccc(-c2ccc(Cn3cc(C(=O)O)c(=O)c4cccc(F)c43)cn2)c1 | concentration at 2 h [4]: 382 nM; concentration at 2 h [6]: 154 nM; Kp at 2 h [7]: 0.4
31 | 604 | O=C(O)c1cn(Cc2ccc(-c3ccccc3)nc2)c2c(F)cccc2c1=O | Emax [3]: 97%
32 | 466 | O=C(O)c1cn(Cc2ccc(-c3ccc(F)cc3)nn2)c2c(F)cccc2c1=O | –
33 | 169 | O=C(O)c1cn(Cc2ccc(-c3ccnc(Cl)c3)cn2)c2c(F)cccc2c1=O | –
34 | 57 | O=C(O)c1cn(Cc2ccc(-c3ccc4[nH]ccc4c3)cn2)c2c(F)cccc2c1=O | –
35 | 21 | Nc1cccc(-c2ccc(Cn3cc(C(=O)O)c(=O)c4cccc(F)c43)cn2)c1 | –
36 | 200 | Nc1ccc(-c2ccc(Cn3cc(C(=O)O)c(=O)c4cccc(F)c43)nc2)cn1 | –
